Test results from ChEMBL document CHEMBL1142533, “Structure-based virtual screening and biological evaluation of Mycobacterium tuberculosis adenosine 5'-phosphosulfate reductase inhibitors” (J Med Chem, 2008).

Legend:
[1] = Binding affinity to Mycobacterium tuberculosis APS reductase
Procedure, shortened: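 Timed aliquots quenched in 2% charcoal/20 mM Na2SO3, radiolabeled sulfite in supernatant counted. kobs from single-exponential fit; Ki (=Kd) from kobs dependence on inhibitor concentration.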

[2] = target: T1, Receptor-type tyrosine-protein phosphatase C (Homo sapiens) (UniProt P08575)
T1 sequence (whole entry): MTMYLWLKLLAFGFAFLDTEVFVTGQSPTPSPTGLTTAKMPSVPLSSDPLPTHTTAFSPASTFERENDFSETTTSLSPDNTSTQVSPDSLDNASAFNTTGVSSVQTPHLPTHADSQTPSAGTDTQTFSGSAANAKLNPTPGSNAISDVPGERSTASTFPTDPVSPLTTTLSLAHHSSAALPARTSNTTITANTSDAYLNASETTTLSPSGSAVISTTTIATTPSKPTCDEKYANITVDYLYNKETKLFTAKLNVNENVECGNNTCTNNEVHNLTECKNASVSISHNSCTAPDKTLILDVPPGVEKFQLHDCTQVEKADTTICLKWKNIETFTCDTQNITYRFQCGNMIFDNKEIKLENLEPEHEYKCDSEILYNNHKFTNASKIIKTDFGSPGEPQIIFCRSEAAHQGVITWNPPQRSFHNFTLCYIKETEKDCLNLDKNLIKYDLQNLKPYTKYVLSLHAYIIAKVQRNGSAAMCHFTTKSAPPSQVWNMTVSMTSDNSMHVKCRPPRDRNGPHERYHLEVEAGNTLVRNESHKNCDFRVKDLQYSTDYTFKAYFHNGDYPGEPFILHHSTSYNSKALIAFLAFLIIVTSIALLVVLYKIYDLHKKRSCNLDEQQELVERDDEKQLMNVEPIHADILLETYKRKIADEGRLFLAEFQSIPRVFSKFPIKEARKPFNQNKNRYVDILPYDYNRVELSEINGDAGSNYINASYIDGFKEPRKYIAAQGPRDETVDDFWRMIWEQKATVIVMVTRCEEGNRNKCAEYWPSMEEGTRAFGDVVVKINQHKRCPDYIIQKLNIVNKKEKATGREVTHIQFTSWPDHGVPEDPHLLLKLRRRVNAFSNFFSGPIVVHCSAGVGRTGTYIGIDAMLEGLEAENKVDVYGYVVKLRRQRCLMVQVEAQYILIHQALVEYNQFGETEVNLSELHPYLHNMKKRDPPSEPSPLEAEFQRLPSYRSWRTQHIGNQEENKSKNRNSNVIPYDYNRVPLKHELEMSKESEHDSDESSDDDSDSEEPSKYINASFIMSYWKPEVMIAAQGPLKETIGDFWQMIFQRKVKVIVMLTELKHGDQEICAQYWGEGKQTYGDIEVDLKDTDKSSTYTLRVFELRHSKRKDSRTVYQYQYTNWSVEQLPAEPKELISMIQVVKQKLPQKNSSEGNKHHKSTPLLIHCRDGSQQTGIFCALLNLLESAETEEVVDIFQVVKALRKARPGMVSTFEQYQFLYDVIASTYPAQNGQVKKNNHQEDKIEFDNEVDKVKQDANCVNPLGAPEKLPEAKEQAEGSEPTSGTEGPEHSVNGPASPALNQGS

[3] = system: Mycobacterium tuberculosis; test: Inhibition of Mycobacterium tuberculosis APS reductase assessed as [35S]sulphite release at 100 uM

| Structure (SMILES) | Kd [1] [µM] | Kinact [2] [M⁻¹ s⁻¹] | inhibition [3] [%] |
| --- | --- | --- | --- |
| O=C1c2cc(F)ccc2-c2cc(F)c([N+](=O)[O-])cc21 | 44.6 |  |  |
| O=C1C(=O)c2cc([N+](=O)[O-])ccc2-c2ccccc21 | 6.81 | 4300 |  |
| O=C(O)C[S+]([O-])c1ccc2c3c(cccc13)C(=O)c1ccccc1-2 (centres undefined) | 180 |  |  |
| CC(=O)Nc1cc2c(cc1[N+](=O)[O-])-c1ccccc1C2=O | 31.8 |  |  |
| O=C1c2ccccc2-c2cc([N+](=O)[O-])c([N+](=O)[O-])cc21 | 37.1 |  | > 50 |
| Nc1nc(Sc2ccc([N+](=O)[O-])c3nonc23)c2nc[nH]c2n1 | 15.2 |  | > 90 |
| CC(=O)[C@H]1CC[C@H]2C34C=C[C@]5(C[C@@H](O)CC[C@]5(C)C3=CC[C@]12C)[C@H](C(=O)O)[C@@H]4C(=O)O | 127 |  |  |
| O=C(O)CCc1nnc2c3ccccc3c3ccccc3c2n1 | 46.9 |  | > 50 |
| O=[N+]([O-])c1ccc(Sc2cccc[n+]2[O-])c2nonc12 | 19.5 |  |  |
| O=C1c2ccccc2-c2c1cc([N+](=O)[O-])cc2[N+](=O)[O-] | 48.1 |  |  |
